According to ChEMBL document CHEMBL1143164, “Synthesis and structure-activity relationships of ring-opened 17-hydroxywortmannins: potent phosphoinositide 3-kinase inhibitors with improved properties and anticancer efficacy” (J Med Chem, 2008):

How the values were obtained:
[1] = molecular target: Phosphatidylinositol 4,5-bisphosphate 3-kinase catalytic subunit alpha isoform (Homo sapiens, UniProt P42336); test: Inhibition of PI3K expressed in Escherichia coli by microtiter plate-based fluorescence polarization assay
Procedure, shortened: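 Fluorescence polarization assay of PI3K activity with PIP2 substrate. Reactions contained 20 mM Hepes pH 7.5, 2 mM MgCl2, 0.05% CHAPS, 0.01% βME, 20 µM PIP2 and 25 µM ATP, and ran 15–30 min at room temperature. They were stopped with buffer holding 10 nM TAMRA-labeled probe and 40 nM GST-GRP1 (E. coli-expressed detector), then incubated 1–2 h before FP readout.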

[2] = molecular target: Serine/threonine-protein kinase mTOR (Homo sapiens, UniProt P42345); test: Inhibition of mTOR
[3] = test system: LNCaP; test: Growth inhibition of human LNCap cells; assay type: functional, cell-based

Phosphatidylinositol 4,5-bisphosphate 3-kinase catalytic subunit alpha isoform, sequence (P42336 whole entry, canonical isoform): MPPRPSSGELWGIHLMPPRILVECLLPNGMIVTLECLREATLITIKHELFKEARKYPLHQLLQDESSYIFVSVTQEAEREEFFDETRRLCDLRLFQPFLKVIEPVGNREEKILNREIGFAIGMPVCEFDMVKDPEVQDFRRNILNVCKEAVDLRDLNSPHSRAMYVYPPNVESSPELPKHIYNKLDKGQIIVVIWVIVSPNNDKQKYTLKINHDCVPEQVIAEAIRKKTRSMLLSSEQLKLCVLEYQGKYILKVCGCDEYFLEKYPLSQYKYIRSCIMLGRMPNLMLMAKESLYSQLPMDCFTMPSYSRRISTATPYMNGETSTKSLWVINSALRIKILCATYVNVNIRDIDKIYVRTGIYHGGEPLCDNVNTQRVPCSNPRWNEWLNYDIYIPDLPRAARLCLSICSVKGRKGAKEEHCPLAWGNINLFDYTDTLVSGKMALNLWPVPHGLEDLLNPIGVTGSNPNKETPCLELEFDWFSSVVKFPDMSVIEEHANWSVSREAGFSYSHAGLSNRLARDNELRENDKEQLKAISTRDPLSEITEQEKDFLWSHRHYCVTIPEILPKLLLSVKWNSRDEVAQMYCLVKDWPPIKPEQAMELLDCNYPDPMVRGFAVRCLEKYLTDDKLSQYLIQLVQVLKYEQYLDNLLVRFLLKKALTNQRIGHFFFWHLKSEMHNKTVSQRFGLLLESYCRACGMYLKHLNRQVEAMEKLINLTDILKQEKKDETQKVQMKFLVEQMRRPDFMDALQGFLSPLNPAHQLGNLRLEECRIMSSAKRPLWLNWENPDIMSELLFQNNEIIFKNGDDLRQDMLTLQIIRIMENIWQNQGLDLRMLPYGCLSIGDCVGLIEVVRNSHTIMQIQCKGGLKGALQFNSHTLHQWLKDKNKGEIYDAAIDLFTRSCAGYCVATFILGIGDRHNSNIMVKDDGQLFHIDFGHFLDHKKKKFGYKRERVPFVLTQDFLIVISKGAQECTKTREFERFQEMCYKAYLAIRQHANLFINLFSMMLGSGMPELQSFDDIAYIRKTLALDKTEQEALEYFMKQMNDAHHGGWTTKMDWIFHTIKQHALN

IC50 [1] | IC50 [2] | IC50 [3] | Structure (SMILES)
638 nM | > 20000 nM | 2340 nM | COC[C@H]1OC(=O)/C(=C/N(C)CCCN(C)C)C2=C(O)C(=O)C3=C([C@H](O)C[C@]4(C)[C@@H](O)CC[C@@H]34)[C@]21C
66 nM | 5600 nM | 1430 nM | COC[C@H]1OC(=O)/C(=C/N(CCN(C)C)Cc2ccccc2)C2=C(O)C(=O)C3=C([C@H](OC(C)=O)C[C@]4(C)[C@@H](O)CC[C@@H]34)[C@]21C
60 nM | 960 nM | 699 nM | COC[C@H]1OC(=O)/C(=C/N2CCC(=O)CC2)C2=C(O)C(=O)C3=C([C@H](OC(C)=O)C[C@]4(C)[C@@H](O)CC[C@@H]34)[C@]21C
> 10000 nM | > 20000 nM | 40700 nM | COC[C@H]1OC(=O)/C(=C/NC(C)(C)C)C2=C(O)C(=O)C3=C([C@H](OC(C)=O)C[C@]4(C)[C@@H](O)CC[C@@H]34)[C@]21C
38 nM | 249 nM | 831 nM | COC[C@H]1OC(=O)/C(=C/N2CCN(CCCN(C)C)CC2)C2=C(O)C(=O)C3=C([C@H](OC(C)=O)C[C@]4(C)[C@@H](O)CC[C@@H]34)[C@]21C
193 nM | 12600 nM | 365 nM | COC[C@H]1OC(=O)/C(=C/N(C)CCCC(=O)O)C2=C(O)C(=O)C3=C([C@H](OC(C)=O)C[C@]4(C)[C@@H](O)CC[C@@H]34)[C@]21C
1580 nM | 13900 nM | 174 nM | COC[C@H]1OC(=O)/C(=C/N(C)CC(=O)OC(C)(C)C)C2=C(O)C(=O)C3=C([C@H](OC(C)=O)C[C@]4(C)[C@@H](O)CC[C@@H]34)[C@]21C
56 nM | 692 nM | 953 nM | COC[C@H]1OC(=O)/C(=C/N2CCN(c3ccccc3)CC2)C2=C(O)C(=O)C3=C([C@H](OC(C)=O)C[C@]4(C)[C@@H](O)CC[C@@H]34)[C@]21C
15 nM | 1350 nM | 620 nM | COC[C@H]1OC(=O)/C(=C/N(C)CCCN2CCN(c3ccc(OC)cc3)CC2)C2=C(O)C(=O)C3=C([C@H](OC(C)=O)C[C@]4(C)[C@@H](O)CC[C@@H]34)[C@]21C
440 nM | 6500 nM | 189 nM | COC[C@H]1OC(=O)/C(=C/N(C)C(C)(C)C)C2=C(O)C(=O)C3=C([C@H](OC(C)=O)C[C@]4(C)[C@@H](O)CC[C@@H]34)[C@]21C
> 10000 nM | > 20000 nM | 2020 nM | COC[C@H]1OC(=O)/C(=C/NCCCN(C)C)C2=C(O)C(=O)C3=C([C@H](OC(C)=O)C[C@]4(C)[C@@H](O)CC[C@@H]34)[C@]21C
24 nM | 2290 nM | 595 nM | COC[C@H]1OC(=O)/C(=C/N(C)CCCN2CCOCC2)C2=C(O)C(=O)C3=C([C@H](OC(C)=O)C[C@]4(C)[C@@H](O)CC[C@@H]34)[C@]21C
90 nM | 829 nM | 1090 nM | COC[C@H]1OC(=O)/C(=C/N2CCN(C)CC2)C2=C(O)C(=O)C3=C([C@H](OC(C)=O)C[C@]4(C)[C@@H](O)CC[C@@H]34)[C@]21C
87 nM | 890 nM | 1650 nM | COC[C@H]1OC(=O)/C(=C/N2CCN(Cc3ccccc3)CC2)C2=C(O)C(=O)C3=C([C@H](OC(C)=O)C[C@]4(C)[C@@H](O)CC[C@@H]34)[C@]21C
918 nM | > 18700 nM | 131 nM | COC[C@H]1OC(=O)/C(=C/N(CCO)CCO)C2=C(O)C(=O)C3=C([C@H](OC(C)=O)C[C@]4(C)[C@@H](O)CC[C@@H]34)[C@]21C
172 nM | 2450 nM | 1520 nM | COC[C@H]1OC(=O)/C(=C/N2CCC(c3ccccc3)CC2)C2=C(O)C(=O)C3=C([C@H](OC(C)=O)C[C@]4(C)[C@@H](O)CC[C@@H]34)[C@]21C
444 nM | > 1690 nM | 144 nM | COC[C@H]1OC(=O)/C(=C/N(CCC#N)Cc2ccccc2)C2=C(O)C(=O)C3=C([C@H](OC(C)=O)C[C@]4(C)[C@@H](O)CC[C@@H]34)[C@]21C

IC50 [1] | IC50 [2] | IC50 [3] | Structure (SMILES)
24 nM | 1480 nM | 1310 nM | CCN(/C=C1/C(=O)O[C@H](COC)[C@@]2(C)C1=C(O)C(=O)C1=C2[C@H](OC(C)=O)C[C@]2(C)[C@@H](O)CC[C@@H]12)CCN(CC)CC
91 nM | 961 nM | 782 nM | COC[C@H]1OC(=O)/C(=C/N2CCN(C3CCN(C)CC3)CC2)C2=C(O)C(=O)C3=C([C@H](OC(C)=O)C[C@]4(C)[C@@H](O)CC[C@@H]34)[C@]21C
31 nM | 1690 nM | 506 nM | COC[C@H]1OC(=O)/C(=C/N2CCC(C(=O)OC)CC2)C2=C(O)C(=O)C3=C([C@H](OC(C)=O)C[C@]4(C)[C@@H](O)CC[C@@H]34)[C@]21C
8.4 nM | 1470 nM | 751 nM | COC[C@H]1OC(=O)/C(=C/N(C)CCN(C)C)C2=C(O)C(=O)C3=C([C@H](OC(C)=O)C[C@]4(C)[C@@H](O)CC[C@@H]34)[C@]21C
104 nM | 1800 nM | 1550 nM | COC[C@H]1OC(=O)/C(=C/N2CCCCC2)C2=C(O)C(=O)C3=C([C@H](OC(C)=O)C[C@]4(C)[C@@H](O)CC[C@@H]34)[C@]21C
127 nM | 1210 nM | 1010 nM | COC[C@H]1OC(=O)/C(=C/N(C)C2CCN(C)C2)C2=C(O)C(=O)C3=C([C@H](OC(C)=O)C[C@]4(C)[C@@H](O)CC[C@@H]34)[C@]21C (stereo partly drawn)
496 nM | > 20000 nM | 257 nM | COC[C@H]1OC(=O)/C(=C/N2CCCC2)C2=C(O)C(=O)C3=C([C@H](OC(C)=O)C[C@]4(C)[C@@H](O)CC[C@@H]34)[C@]21C
78 nM | 619 nM | 794 nM | COC[C@H]1OC(=O)/C(=C/N2CCN(CCN3CCOCC3)CC2)C2=C(O)C(=O)C3=C([C@H](OC(C)=O)C[C@]4(C)[C@@H](O)CC[C@@H]34)[C@]21C
45 nM | 1200 nM | 637 nM | COC[C@H]1OC(=O)/C(=C/N2CCN(CCCN3CCOCC3)CC2)C2=C(O)C(=O)C3=C([C@H](OC(C)=O)C[C@]4(C)[C@@H](O)CC[C@@H]34)[C@]21C
33 nM | 822 nM | 500 nM | COC[C@H]1OC(=O)/C(=C/N2CCC(C(=O)O)CC2)C2=C(O)C(=O)C3=C([C@H](OC(C)=O)C[C@]4(C)[C@@H](O)CC[C@@H]34)[C@]21C
43 nM | 820 nM | 1470 nM | COC[C@H]1OC(=O)/C(=C/N2CCN(C3CCCCC3)CC2)C2=C(O)C(=O)C3=C([C@H](OC(C)=O)C[C@]4(C)[C@@H](O)CC[C@@H]34)[C@]21C
63 nM | 568 nM | 1500 nM | COC[C@H]1OC(=O)/C(=C/N2CCC(N3CCCCC3)CC2)C2=C(O)C(=O)C3=C([C@H](OC(C)=O)C[C@]4(C)[C@@H](O)CC[C@@H]34)[C@]21C
9.6 nM | 816 nM | 919 nM | COC[C@H]1OC(=O)/C(=C/N(CCCN(C)C)C(C)(C)C)C2=C(O)C(=O)C3=C([C@H](OC(C)=O)C[C@]4(C)[C@@H](O)CC[C@@H]34)[C@]21C
50 nM | 767 nM | 2590 nM | CCN(CC)CCN(C)/C=C1/C(=O)O[C@H](COC)[C@@]2(C)C1=C(O)C(=O)C1=C2[C@H](OC(C)=O)C[C@]2(C)[C@@H](O)CC[C@@H]12
22 nM | 3560 nM | 259 nM | COC[C@H]1OC(=O)/C(=C/N(CCCN(C)C)CCCN(C)C)C2=C(O)C(=O)C3=C([C@H](OC(C)=O)C[C@]4(C)[C@@H](O)CC[C@@H]34)[C@]21C
199 nM | 1870 nM | 168 nM | COC[C@H]1OC(=O)/C(=C/N(C)CC(O)CO)C2=C(O)C(=O)C3=C([C@H](OC(C)=O)C[C@]4(C)[C@@H](O)CC[C@@H]34)[C@]21C (stereo partly drawn)
10 nM | 2330 nM | 465 nM | COC[C@H]1OC(=O)/C(=C/N(C)CCCN2CCN(C)CC2)C2=C(O)C(=O)C3=C([C@H](OC(C)=O)C[C@]4(C)[C@@H](O)CC[C@@H]34)[C@]21C

Structure (SMILES) | IC50 [1] | IC50 [2] | IC50 [3]
C=CCN(/C=C1/C(=O)O[C@H](COC)[C@@]2(C)C1=C(O)C(=O)C1=C2[C@H](OC(C)=O)C[C@]2(C)C(=O)CC[C@@H]12)CC=C [SONOLISIB] | 88 nM | 3100 nM | 573 nM
CCN(/C=C1/C(=O)O[C@H](COC)[C@@]2(C)C1=C(O)C(=O)C1=C2[C@H](OC(C)=O)C[C@]2(C)[C@@H](O)CC[C@@H]12)CCN(C)C | 5 nM | 878 nM | 1020 nM
CCCCN(C)/C=C1/C(=O)O[C@H](COC)[C@@]2(C)C1=C(O)C(=O)C1=C2[C@H](OC(C)=O)C[C@]2(C)[C@@H](O)CC[C@@H]12 | 635 nM | 8700 nM | 203 nM
COC[C@H]1OC(=O)/C(=C/N2CCOCC2)C2=C(O)C(=O)C3=C([C@H](OC(C)=O)C[C@]4(C)[C@@H](O)CC[C@@H]34)[C@]21C | 37 nM | 831 nM | 966 nM
CCN/C=C1/C(=O)O[C@H](COC)[C@@]2(C)C1=C(O)C(=O)C1=C2[C@H](OC(C)=O)C[C@]2(C)[C@@H](O)CC[C@@H]12 | > 10000 nM | > 20000 nM | 7070 nM
CCN(/C=C1/C(=O)O[C@H](COC)[C@@]2(C)C1=C(O)C(=O)C1=C2[C@H](OC(C)=O)C[C@]2(C)[C@@H](O)CC[C@@H]12)CCCN(C)C | 12 nM | 3570 nM | 535 nM
CCN(/C=C1/C(=O)O[C@H](COC)[C@@]2(C)C1=C(O)C(=O)C1=C2[C@H](O)C[C@]2(C)[C@@H](O)CC[C@@H]12)CC | 7850 nM | > 20000 nM | 710 nM
